Results: ChEMBL document CHEMBL2086283, “Novel 4-aminoquinoline-pyrimidine based hybrids with improved in vitro and in vivo antimalarial activity” (ACS Med Chem Lett, 2012)
The source made the active and inactive calls. The rule behind the calls is not given here.

Tests used:
Plasmodium falciparum [1] = test: Antiplasmodial activity against chloroquine-sensitive Plasmodium falciparum D6 infected in red blood cells after 72 hrs by parasitic LDH assay; format: functional, organism-based; settings: D6, 72 h
Plasmodium falciparum [2] = test: Antiplasmodial activity against chloroquine-resistant Plasmodium falciparum W2 infected in red blood cells after 72 hrs by parasitic LDH assay; format: functional, organism-based; settings: W2, 72 h
Vero [3] = test: Cytotoxicity against african green monkey Vero cells after 48 hrs by neutral red assay; format: cell-based; settings: chlorocebus sabaeus
Procedure, shortened: (§1)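 Mammalian cell cytotoxicity was measured as IC50 in Vero (monkey kidney fibroblasts), LLC-PK11 (pig kidney epithelial) and HepG2 (human hepatoma) cells. The highest concentration tested was 60 μM. Values are the mean of two independent experiments ± SD.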

[4] = Cytotoxicity against pig LLC-PK11 cells after 48 hrs by neutral red assay; format: cell-based; settings: Sus scrofa, LLC-PK11, 48 h; procedure, shortened: as §1
HepG2 [5] = test: Cytotoxicity against human HepG2 cells after 48 hrs by neutral red assay; format: cell-based; settings: HepG2, 48 h; procedure, shortened: as §1
[6] = Selectivity index, ratio of IC50 for african green monkey Vero cells to IC50 for chloroquine-sensitive Plasmodium falciparum D6; format: toxicity, cell-based; settings: read-out: Ratio IC50
Procedure, shortened: (§2)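 SI is the IC50 for cytotoxicity to Vero cells (monkey kidney fibroblasts) divided by the antimalarial IC50 against the named P. falciparum clone. Cytotoxicity was tested up to 60 μM.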

[7] = Selectivity index, ratio of IC50 for african green monkey Vero cells to IC50 for chloroquine-resistant Plasmodium falciparum W2; format: toxicity, cell-based; settings: read-out: Ratio IC50; procedure, shortened: as §2
Vero [8] = test: Cytotoxicity against african green monkey Vero cells up to 60 uM after 48 hrs by neutral red assay; format: cell-based; settings: chlorocebus sabaeus; procedure, shortened: as §1
[9] = Cytotoxicity against pig LLC-PK11 cells up to 60 uM after 48 hrs by neutral red assay; format: cell-based, Sus scrofa; settings: llc-pk11, 48 h; procedure, shortened: as §1
HepG2 [10] = test: Cytotoxicity against human HepG2 cells up to 60 uM after 48 hrs by neutral red assay; format: cell-based; settings: hepg2, 48 h; procedure, shortened: as §1
Plasmodium falciparum [11] = test: Ratio of chloroquine IC50 to compound IC50 for chloroquine-resistant Plasmodium falciparum W2; format: functional
Plasmodium falciparum [12] = test: Ratio of chloroquine IC50 to compound IC50 for chloroquine-sensitive Plasmodium falciparum D6; format: functional
Plasmodium falciparum [13] = test: Ratio of artemesin IC50 to compound IC50 for chloroquine-sensitive Plasmodium falciparum D6; format: functional
Plasmodium berghei [14] = test: Antimalarial activity against Plasmodium berghei infected in mouse assessed as suppression in parasitemia at 3.3 mg/kg, po administered QD for 3 days measured on day 5 relative to control; format: functional
Procedure, shortened: (§3)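 P. berghei-infected mice, 5 per group, dosed by oral gavage once daily on days 0, 1 and 2 postinfection, with a vehicle control arm. Mice were followed to day 28 postinfection for apparent toxicity, parasitemia and survival. Parasitemia suppression is expressed against mean vehicle-control parasitemia set as 100%, and cure is the number cured per 5 mice.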

Plasmodium berghei [15] = test: Antimalarial activity against Plasmodium berghei infected in mouse assessed as suppression in parasitemia at 10 mg/kg, po administered QD for 3 days measured on day 5 relative to control; format: functional; procedure, shortened: as §3
Plasmodium berghei [16] = test: Antimalarial activity against Plasmodium berghei infected in mouse assessed as suppression in parasitemia at 30 mg/kg, po administered QD for 3 days measured on day 5 relative to control; format: functional; procedure, shortened: as §3
Plasmodium berghei [17] = test: Antimalarial activity against Plasmodium berghei infected in mouse assessed as suppression in parasitemia at 3.3 mg/kg, po administered QD for 3 days measured on day 7 relative to control; format: functional; procedure, shortened: as §3
Plasmodium berghei [18] = test: Antimalarial activity against Plasmodium berghei infected in mouse assessed as suppression in parasitemia at 10 mg/kg, po administered QD for 3 days measured on day 7 relative to control; format: functional; procedure, shortened: as §3
Plasmodium berghei [19] = test: Antimalarial activity against Plasmodium berghei infected in mouse assessed as suppression in parasitemia at 30 mg/kg, po administered QD for 3 days measured on day 7 relative to control; format: functional; procedure, shortened: as §3
Mus musculus [20] = test: Toxicity in mouse infected with Plasmodium berghei assessed as host survival at 3.3 mg/kg, po administered QD for 3 days measured on day 28; format: organism-based; design: dose 3.3 mg/kg, route oral; settings: in vivo, 72 h
Mus musculus [21] = test: Toxicity in mouse infected with Plasmodium berghei assessed as host survival at 10 mg/kg, po administered QD for 3 days measured on day 28; format: organism-based; design: dose 10 mg/kg, route oral; settings: in vivo, 72 h
Mus musculus [22] = test: Toxicity in mouse infected with Plasmodium berghei assessed as host survival at 30 mg/kg, po administered QD for 3 days measured on day 28; format: organism-based; design: dose 30 mg/kg, route oral; settings: in vivo, 72 h
Plasmodium berghei [23] = test: Antimalarial activity Plasmodium berghei infected in mouse assessed as mean survival time at 3.3 mg/kg, po administered QD for 3 days (reference value: 15.2 days); format: functional
Plasmodium berghei [24] = test: Antimalarial activity Plasmodium berghei infected in mouse assessed as mean survival time at 10 mg/kg, po administered QD for 3 days (reference value: 15.2 days); format: functional
Plasmodium berghei [25] = test: Antimalarial activity Plasmodium berghei infected in mouse assessed as mean survival time at 30 mg/kg, po administered QD for 3 days (reference value: 15.2 days); format: functional
Plasmodium berghei [26] = test: Antimalarial activity Plasmodium berghei infected in mouse assessed as cure from infection at 3.3 mg/kg, po administered QD for 3 days measured on day 28; format: functional, organism-based; design: dose 3.3 mg/kg; procedure, shortened: as §3
Plasmodium berghei [27] = test: Antimalarial activity Plasmodium berghei infected in mouse assessed as cure from infection at 10 mg/kg, po administered QD for 3 days measured on day 28; format: functional, organism-based; design: dose 10 mg/kg; procedure, shortened: as §3
Plasmodium berghei [28] = test: Antimalarial activity Plasmodium berghei infected in mouse assessed as cure from infection at 30 mg/kg, po administered QD for 3 days measured on day 28; format: functional; procedure, shortened: as §3

| SMILES | IC50 (Plasmodium falciparum [1]) | IC50 (Plasmodium falciparum [2]) | IC50 (Vero [3]) | IC50 [4] | IC50 (HepG2 [5]) | selectivity ratio [6] | selectivity ratio [7] | Activity (Vero [8]) | Activity [9] | Activity (HepG2 [10]) | Ratio IC50 (Plasmodium falciparum [11]) | other results |
| --- | --- | --- | --- | --- | --- | --- | --- | --- | --- | --- | --- | --- |
| Cc1cc(NCCCCCCNc2ccnc3cc(Cl)ccc23)nc(N2CCCCC2)n1 | 60 nM | 100 nM | 8800 nM | 6300 nM | 6400 nM | 146 | 88 |  |  |  |  |  |
| Cc1cc(NCCNc2ccnc3cc(Cl)ccc23)nc(Cl)n1 | 160 nM | 500 nM |  |  |  | > 370 | > 120 | Non-toxic | Non-toxic | Non-toxic |  |  |
| Cc1cc(NCCCCCCNc2ccnc3cc(Cl)ccc23)nc(Cl)n1 | 440 nM | 540 nM | 32700 nM | 15800 nM | 9100 nM | 74.3 | 60.6 |  |  |  |  |  |
| Cc1cc(Cl)nc(NCCCCCCNc2ccnc3cc(Cl)ccc23)n1 | 140 nM | 580 nM | 49400 nM | 24000 nM | 8100 nM | 353 | 85.2 |  |  |  |  |  |
| Cc1cc(NCCCCNc2ccnc3cc(Cl)ccc23)nc(N2CCCCC2)n1 | 20 nM | 90 nM |  |  |  | > 3000 | > 666 | Non-toxic | Non-toxic | Non-toxic | 6 |  |
| Cc1cc(NCCCNc2ccnc3cc(Cl)ccc23)nc(N2CCN(C)CC2)n1 | 7 nM | 60 nM |  | 34600 nM | 26700 nM | > 8570 | > 1000 | Non-toxic |  |  | 6 | Ratio IC50 (Plasmodium falciparum [12]): 6; Ratio IC50 (Plasmodium falciparum [13]): 2 |
| CCN1CCN(c2nc(C)cc(NCCCCNc3ccnc4cc(Cl)ccc34)n2)CC1 | 20 nM | 20 nM | 32400 nM | 10700 nM | 15400 nM | 1620 | 1620 |  |  |  | 6 |  |
| Cc1cc(NCCCNc2ccnc3cc(Cl)ccc23)nc(N2CCOCC2)n1 | 20 nM | 50 nM |  | 35700 nM | 26200 nM | > 3000 | > 1200 | Non-toxic |  |  | 6 |  |
| COc1cccc2c1C(=O)c1c(O)c3c(c(O)c1C2=O)C[C@@](O)(C(=O)CO)C[C@@H]3O[C@H]1C[C@H](N)[C@H](O)[C@H](C)O1 [DOXORUBICIN] |  |  | 8600 nM | 1050 nM | 1000 nM |  |  |  |  |  |  |  |
| Cc1cc(NCCCCCCNc2ccnc3cc(Cl)ccc23)nc(N2CCN(C)CC2)n1 | 7 nM | 16 nM | 10400 nM | 7200 nM | 6300 nM | 1480 | 650 |  |  |  | 6 | Ratio IC50 (Plasmodium falciparum [12]): 6; Ratio IC50 (Plasmodium falciparum [13]): 2 |
| C[C@@H]1CC[C@H]2[C@@H](C)C(=O)O[C@@H]3O[C@@]4(C)CC[C@@H]1[C@]32OO4 [ARTEMISININ] |  |  |  |  |  |  |  | Non-toxic | Non-toxic | Non-toxic |  |  |
| Cc1cc(Cl)nc(NCCCCNc2ccnc3cc(Cl)ccc23)n1 | 170 nM | 640 nM |  |  | 46400 nM | > 353 | > 94 | Non-toxic | Non-toxic |  |  |  |
| CCN1CCN(c2nc(C)cc(NCCCNc3ccnc4cc(Cl)ccc34)n2)CC1 | 6 nM | 60 nM |  |  |  | > 10000 | > 1000 | Non-toxic | Non-toxic | Non-toxic | 6 | Ratio IC50 (Plasmodium falciparum [12]): 6; Activity (Plasmodium berghei [14]): 20.1%; Activity (Plasmodium berghei [15]): 73.9%; Activity (Plasmodium berghei [16]): 100%; Activity (Plasmodium berghei [17]): 19.1%; Activity (Plasmodium berghei [18]): 27.1%; Activity (Plasmodium berghei [19]): 100%; Activity (Mus musculus [20]): Toxic; Activity (Mus musculus [21]): Toxic; Activity (Mus musculus [22]): Non-toxic; MST (Plasmodium berghei [23]): 20.2 days; MST (Plasmodium berghei [24]): 15.2 days; MST (Plasmodium berghei [25]): 27.2 days; Activity (Plasmodium berghei [26]): inactive; Activity (Plasmodium berghei [27]): inactive; Activity (Plasmodium berghei [28]): 20%; Ratio IC50 (Plasmodium falciparum [13]): 2 |
| Cc1cc(NCCCCCCNc2ccnc3cc(Cl)ccc23)nc(N2CCOCC2)n1 | 30 nM | 140 nM | 15100 nM | 11100 nM | 6400 nM | 503 | 107 |  |  |  |  |  |
| Cc1cc(NCCNc2ccnc3cc(Cl)ccc23)nc(N2CCOCC2)n1 | 20 nM | 140 nM |  |  |  | > 3000 | > 444 | Non-toxic | Non-toxic | Non-toxic |  |  |
| Cc1cc(NCCNc2ccnc3cc(Cl)ccc23)nc(N2CCN(C)CC2)n1 | 5 nM | 30 nM |  |  |  | > 12000 | > 2000 | Non-toxic | Non-toxic | Non-toxic | 6 | Ratio IC50 (Plasmodium falciparum [12]): 6; Activity (Plasmodium berghei [14]): 23.5%; Activity (Plasmodium berghei [15]): 97%; Activity (Plasmodium berghei [16]): 100%; Activity (Plasmodium berghei [17]): 35.2%; Activity (Plasmodium berghei [18]): 2%; Activity (Plasmodium berghei [19]): 100%; Activity (Mus musculus [20]): Toxic; Activity (Mus musculus [21]): Toxic; Activity (Mus musculus [22]): Non-toxic; MST (Plasmodium berghei [23]): 19.2 days; MST (Plasmodium berghei [24]): 21.4 days; MST (Plasmodium berghei [25]): 28 days; Activity (Plasmodium berghei [26]): inactive; Activity (Plasmodium berghei [27]): inactive; Activity (Plasmodium berghei [28]): 80%; Ratio IC50 (Plasmodium falciparum [13]): 2 |
| Cc1cc(Cl)nc(NCCNc2ccnc3cc(Cl)ccc23)n1 | 210 nM | 810 nM | 43000 nM | 42300 nM | 43000 nM | 205 | 53.1 |  |  |  |  |  |
| Cc1cc(NCCCNc2ccnc3cc(Cl)ccc23)nc(Cl)n1 | 330 nM | 700 nM |  |  |  | > 184 | > 85 | Non-toxic | Non-toxic | Non-toxic |  |  |
| Cc1cc(NCCCNc2ccnc3cc(Cl)ccc23)nc(N2CCCCC2)n1 | 20 nM | 210 nM |  |  |  | > 3000 | > 285 | Non-toxic | Non-toxic | Non-toxic |  |  |
| Cc1cc(NCCCCNc2ccnc3cc(Cl)ccc23)nc(N2CCN(C)CC2)n1 | 20 nM | 20 nM |  | 34600 nM | 29500 nM | > 3000 | > 3000 | Non-toxic |  |  | 6 |  |
| Cc1cc(Cl)nc(NCCCNc2ccnc3cc(Cl)ccc23)n1 | 240 nM | 1170 nM |  |  |  | > 250 | > 51.3 | Non-toxic | Non-toxic | Non-toxic |  |  |
| Cc1cc(NCCCCNc2ccnc3cc(Cl)ccc23)nc(Cl)n1 | 120 nM | 680 nM |  |  |  | > 500 | > 88 | Non-toxic | Non-toxic | Non-toxic |  |  |
